Assay results as given in ChEMBL document CHEMBL1955769 (Bioorg Med Chem Lett, 2012).
≈ marks a conversion by molar mass, not a printed value.

What was measured:
HCT-116 [1] = assay: Induction of cell cycle arrest in human HCT116 cells assessed as accumulation at G0/G1 phase at 10 uM after 24 hrs by flow cytometry (reference value: 74.2 %); type: functional
How it was run: (§1)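 HCT116 cells (1.0 × 10^6) were plated for 24 h, then exposed to compound for 24 or 48 h, with 0.1% DMSO as control. DNA staining used a BD Cycletest Plus DNA reagent kit, and phase percentages (subG1, G0/G1, S, G2/M) were scored; data representative of three independent experiments.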

HCT-116 [2] = assay: Induction of cell cycle arrest in human HCT116 cells assessed as accumulation at SubG1 phase at 10 uM after 48 hrs by flow cytometry (reference value: 2.3 %); type: functional; how it was run: as §1
HCT-116 [3] = assay: Induction of cell cycle arrest in human HCT116 cells assessed as accumulation at SubG1 phase at 10 uM after 24 hrs by flow cytometry (reference value: 5.7 %); type: functional; how it was run: as §1
[4] = Solubility of the compound in 10 % DMSO/Water; type: physicochemical
Histone deacetylase 2 = Histone deacetylase 2 (Homo sapiens, UniProt Q92769); assay: Inhibition of HDAC2
Histone deacetylase 1 = Histone deacetylase 1 (Homo sapiens, UniProt Q13547); assay: Inhibition of HDAC1
HCT-116 [5] = assay: Antiproliferative activity against human HCT116 cells after 3 days by WST-1 assay; type: functional, cell-based; conditions: HCT-116, 72 h
How it was run: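 HCT116 human colon cancer cells exposed to compounds for 3 days; growth read by WST-1 assay; IC50 derived from triplicate assays.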

Mus musculus [6] = assay: Toxicity in human HCT116 cells xenografted in BALB/c nu/nu mouse assessed as relative body weight change at 80 mg/kg, po for 14 days measured up to day 16; type: organism-based, HCT-116; set-up: dose 80 mg/kg, route oral; conditions: in vivo, 336 h
How it was run: (§2)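 Nude mice bearing HCT116 xenografts of 90–110 mm3, grouped as vehicle (0.1% Tween 80, n = 6) or treated (n = 7); oral dosing at 45 or 80 mg/kg on days 0, 2, 4, 6, 8, 10, 12 and 14. Tumor volume and body weight followed over 16 days; tumor effect given as T/C; two-tailed Student t-test versus control, with standard errors shown.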

Mus musculus [7] = assay: Toxicity in human HCT116 cells xenografted in BALB/c- nu.nu mouse assessed as relative body weight change at 45 mg/kg, po administered every alternate days for 14 days measured up to day 16; type: organism-based, HCT-116; set-up: dose 45 mg/kg, route oral; conditions: in vivo, 336 h; how it was run: as §2
HCT-116 [8] = assay: Antitumor activity against human HCT116 cells xenografted in BALB/c nu/nu mouse assessed as suppression of tumor growth at 80 mg/kg, po administered every alternate days for 14 days measured up to 16 days relative to control; type: functional; how it was run: as §2
HCT-116 [9] = assay: Antitumor activity against human HCT116 cells xenografted in BALB/c nu/nu mouse assessed as suppression of tumor growth at 45 mg/kg, po administered every alternate days for 14 days measured up to day 16 relative to control; type: functional; how it was run: as §2
[10] = Half life in BALB/c mouse at 45 mg/kg, po by HPLC-ESI-MS/MS analysis; type: ADME, organism-based; set-up: dose 45 mg/kg, route oral; conditions: in vivo
[11] = Tmax in BALB/c mouse at 45 mg/kg, po by HPLC-ESI-MS/MS analysis; type: ADME, organism-based; set-up: dose 45 mg/kg, route oral; conditions: in vivo
[12] = Cmax in BALB/c mouse at 45 mg/kg, po by HPLC-ESI-MS/MS analysis; type: ADME, organism-based; set-up: dose 45 mg/kg, route oral; conditions: in vivo
HCT-116 [13] = assay: Induction of cell cycle arrest in human HCT116 cells assessed as accumulation at G2/M phase at 10 uM after 48 hrs by flow cytometry (reference value: 5.4 %); type: functional; how it was run: as §1
HCT-116 [14] = assay: Induction of cell cycle arrest in human HCT116 cells assessed as accumulation at G2/M phase at 10 uM after 24 hrs by flow cytometry (reference value: 9.5 %); type: functional; how it was run: as §1
HCT-116 [15] = assay: Induction of cell cycle arrest in human HCT116 cells assessed as accumulation at S phase at 10 uM after 48 hrs by flow cytometry (reference value: 10.4 %); type: functional; how it was run: as §1
HCT-116 [16] = assay: Induction of cell cycle arrest in human HCT116 cells assessed as accumulation at S phase at 10 uM after 24 hrs by flow cytometry (reference value: 10.6 %); type: functional; how it was run: as §1
HCT-116 [17] = assay: Induction of cell cycle arrest in human HCT116 cells assessed as accumulation at G0/G1 phase at 10 uM after 48 hrs by flow cytometry (reference value: 81.9 %); type: functional; how it was run: as §1

Chain of Histone deacetylase 1 (Q13547 whole entry): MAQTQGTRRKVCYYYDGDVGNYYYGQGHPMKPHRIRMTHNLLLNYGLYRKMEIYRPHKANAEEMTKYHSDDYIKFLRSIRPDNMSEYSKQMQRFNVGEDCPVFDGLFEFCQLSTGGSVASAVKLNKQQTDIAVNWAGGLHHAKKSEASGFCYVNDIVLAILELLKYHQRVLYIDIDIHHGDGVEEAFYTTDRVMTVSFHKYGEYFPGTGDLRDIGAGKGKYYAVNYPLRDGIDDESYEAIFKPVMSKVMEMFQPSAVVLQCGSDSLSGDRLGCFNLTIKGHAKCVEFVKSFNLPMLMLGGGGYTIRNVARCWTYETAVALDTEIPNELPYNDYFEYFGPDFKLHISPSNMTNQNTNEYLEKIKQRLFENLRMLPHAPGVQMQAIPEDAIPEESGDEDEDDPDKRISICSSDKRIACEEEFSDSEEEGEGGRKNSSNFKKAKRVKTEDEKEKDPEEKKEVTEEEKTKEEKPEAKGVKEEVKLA
Chain of Histone deacetylase 2 (Q92769 whole entry): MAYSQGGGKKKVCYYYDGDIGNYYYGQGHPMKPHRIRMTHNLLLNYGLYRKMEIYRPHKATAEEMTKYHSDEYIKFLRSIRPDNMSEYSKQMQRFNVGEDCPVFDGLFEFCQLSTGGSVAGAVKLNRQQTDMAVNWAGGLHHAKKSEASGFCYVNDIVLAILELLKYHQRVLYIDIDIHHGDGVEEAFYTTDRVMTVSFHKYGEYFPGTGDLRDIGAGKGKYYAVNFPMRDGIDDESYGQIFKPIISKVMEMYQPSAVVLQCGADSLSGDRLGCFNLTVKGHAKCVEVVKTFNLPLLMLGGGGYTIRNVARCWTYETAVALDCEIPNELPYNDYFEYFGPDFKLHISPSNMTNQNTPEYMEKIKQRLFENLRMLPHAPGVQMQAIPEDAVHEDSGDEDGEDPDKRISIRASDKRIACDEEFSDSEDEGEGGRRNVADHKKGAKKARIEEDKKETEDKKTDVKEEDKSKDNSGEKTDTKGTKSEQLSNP

| SMILES | Activity (HCT-116 [1]) [%] | Activity (HCT-116 [2]) [%] | Activity (HCT-116 [3]) [%] | solubility [4] [µg/mL] | IC50 (Histone deacetylase 2) [nM] | IC50 (Histone deacetylase 1) [nM] | IC50 (HCT-116 [5]) [nM] | Activity (Mus musculus [6]) | Activity (Mus musculus [7]) | T/C (HCT-116 [8]) [%] | T/C (HCT-116 [9]) [%] | half-life [10] [h] | Tmax [11] [h] | Cmax [12] [µM] | Activity (HCT-116 [13]) [%] | Activity (HCT-116 [14]) [%] | Activity (HCT-116 [15]) [%] | Activity (HCT-116 [16]) [%] | Activity (HCT-116 [17]) [%] |
| --- | --- | --- | --- | --- | --- | --- | --- | --- | --- | --- | --- | --- | --- | --- | --- | --- | --- | --- | --- |
| CCN1CCN(C(=O)NCc2ccc(C(=O)Nc3cc(-c4cccs4)ccc3N)cc2)C(=O)C1=O | 71.5 | 1.4 | 2.3 | 600 (≈ 1220 µM) | 670 | 50 | 510 | Non-toxic | Non-toxic | 47 | 60 | 2.2 | 1 | 8.3 | 20.5 | 22.4 | 2.8 | 3.8 | 75.3 |
| CN1CCN(C(=O)NCc2ccc(C(=O)Nc3cc(-c4cccs4)ccc3N)cc2)CC1 | – | – | – | 1000 (≈ 2220 µM) | 800 | 80 | 530 | – | – | – | – | – | – | – | – | – | – | – | – |
| Nc1ccc(-c2cccs2)cc1NC(=O)c1ccc(CN(CCO)Cc2ccc3c(c2)OCO3)cc1 | – | – | – | < 100 | 740 | 60 | 490 | – | – | – | – | – | – | – | – | – | – | – | – |
| Nc1ccc(-c2cccs2)cc1NC(=O)c1ccc(CNC(=O)N2CCOCC2)cc1 | – | – | – | – | 880 | 100 | 440 | – | – | – | – | – | – | – | – | – | – | – | – |
| CCC(=O)NCc1ccc(C(=O)Nc2cc(-c3cccs3)ccc2N)cc1 | 79.5 | 1.4 | 4.6 | 500 (≈ 1320 µM) | 470 | 40 | 560 | – | – | – | – | – | – | – | 20.8 | 10.7 | 2.8 | 5.2 | 75 |
| Nc1ccccc1NC(=O)c1ccc(CN(CCO)Cc2ccc3c(c2)OCO3)cc1 | – | – | – | 200 (≈ 477 µM) | 3360 | 1170 | 1200 | – | – | – | – | – | – | – | – | – | – | – | – |
| Nc1ccccc1NC(=O)c1ccc(CNC(=O)OCc2cccnc2)cc1 [ENTINOSTAT] | 72.7 | 30.2 | 8.8 | – | – | – | 760 | – | Toxic | – | 51 | – | – | – | 5.5 | 13.6 | 2.2 | 4.9 | 62.1 |
